The assay addresses Cytochrome P450 3A4 (Homo sapiens, UniProt P08684). Briefly: Inhibition of human CYP3A4 expressed in Escherichia coli assessed as inhibition of nifedipine oxidation. The class given is ADME. In outline: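 Bicistronic human CYP3A4 expressed in E. coli DH5; bacterial membrane fractions (sonication, differential centrifugation) stored at -75 °C, P450 content by CO-difference spectroscopy. Nifedipine substrate with 100 pmol P450 per incubation, 37 °C shaking waterbath; pyridine metabolite quantified by HPLC.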

Bounds are passed on as bounds.

Usually IC50 stands for the concentration that inhibits the measured activity by half.

Cytochrome P450 3A4, sequence (P08684 whole entry): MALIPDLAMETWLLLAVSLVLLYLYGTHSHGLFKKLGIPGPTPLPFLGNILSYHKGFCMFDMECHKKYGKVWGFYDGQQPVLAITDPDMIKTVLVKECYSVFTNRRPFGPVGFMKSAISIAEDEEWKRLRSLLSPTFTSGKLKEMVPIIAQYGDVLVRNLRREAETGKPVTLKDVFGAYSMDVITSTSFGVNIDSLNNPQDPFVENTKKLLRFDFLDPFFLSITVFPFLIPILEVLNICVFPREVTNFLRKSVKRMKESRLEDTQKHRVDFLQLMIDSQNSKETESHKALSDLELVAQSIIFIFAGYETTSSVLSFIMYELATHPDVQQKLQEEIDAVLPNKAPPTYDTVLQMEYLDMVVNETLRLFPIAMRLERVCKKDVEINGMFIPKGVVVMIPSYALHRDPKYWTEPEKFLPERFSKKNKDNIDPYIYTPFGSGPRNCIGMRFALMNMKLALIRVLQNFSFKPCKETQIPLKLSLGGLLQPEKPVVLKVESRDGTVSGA

Consider `C[C@@]12C[C@H](c3ccoc3)OC(=O)C1=CC[C@]1(C)[C@H]2[C@H]2C=C[C@]1(O[C@@H]1O[C@H](CO)[C@@H](O)[C@H](O)[C@H]1O)C(=O)O2` [FIBLEUCINOSIDE], for which the IC50 is above 100 µM.
Regarding `COc1cc2c(cc1O)-c1cc3ccc(OC)c(OC)c3c[n+]1CC2` [COLUMBAMINE], the IC50 came to 30.6 µM.
Next, `C[C@@]12C[C@H](c3ccoc3)OC(=O)C1=CC[C@]1(C)[C@H]2[C@@H]2OC(=O)[C@@]1(O[C@@H]1O[C@H](CO)[C@@H](O)[C@H](O)[C@H]1O)[C@H]1O[C@@H]21` [FIBRAURINOSIDE]: above 100 µM.
The value for `C[C@H](C[C@@H](O)[C@](C)(O)[C@H]1CC[C@@]2(O)C3=CC(=O)[C@@H]4C[C@@H](O[C@@H]5O[C@H](CO)[C@@H](O)[C@H](O)[C@H]5O)[C@@H](O)C[C@]4(C)[C@H]3CC[C@]12C)C(C)(C)O` [FIBRAURECDYSIDE A] was above 100 µM.
Turning to `COc1cc2c(cc1O)-c1cc3ccc(O)c(OC)c3c[n+]1CC2` [STEPHARANINE], the IC50 is above 2.5 µM.
Turning to `C[C@H](C[C@@H](O)[C@](C)(O)[C@H]1CC[C@@]2(O)C3=CC(=O)[C@@H]4C[C@@H](O)[C@@H](O)C[C@]4(C)[C@H]3CC[C@]12C)C(C)(C)O` [MAKISTERONE A], the IC50 is above 100 µM.
Turning to `C[C@@]12C[C@H](c3ccoc3)OC(=O)[C@@H]1CC[C@@]1(CO[C@@H]3O[C@H](CO)[C@@H](O)[C@H](O)[C@H]3O)C(=O)C=CC[C@H]12`, the IC50 is above 100 µM.
In the case of `C[C@@]12C[C@H](c3ccoc3)OC(=O)[C@@H]1[C@@H](O)C[C@]1(C)[C@H]2[C@@H]2OC(=O)[C@@]1(O)[C@H]1O[C@@H]21` [FIBRAURETIN A], the IC50 is above 100 µM.
For `C[C@@]12[C@H]3CC=C[C@]1(O[C@@H]1O[C@H](CO)[C@@H](O)[C@H](O)[C@H]1O)C(=O)O[C@@H]2C[C@]1(O)C(=O)O[C@H](c2ccoc2)C[C@@]31C` [FIBRAURETINOSIDE A], the 50% inhibitory concentration (IC50) is above 100 µM.
The value for `COc1cc2c(cc1OC)-c1cc3ccc(OC)c(OC)c3c[n+]1CC2` [PALMATINE CHLORIDE] was 0.9 µM; that for `C[C@@]12[C@H]3CC=C[C@@]1(O[C@@H]1O[C@H](CO)[C@@H](O)[C@H](O)[C@H]1O)C(=O)O[C@@H]2C[C@]1(O)C(=O)O[C@H](c2ccoc2)C[C@@]31C` [EPI-FIBRAURETINOSIDE A] was above 100 µM.

The values above are taken from ChEMBL document CHEMBL1141349, “Cytochrome P3A4 inhibitors and other constituents of Fibraurea tinctoria” (J Nat Prod, 2007).
